Measurements as given in PMC3184254 (Nature Chemical Biology, 2011).
Read-outs that look alike come from different tables or passages of the source.

Columns and labels:
[1] = molecular target: SUV39H1 (Homo sapiens, UniProt O43463); assay: BPS Bioscience assay, SUV39H1; type: biochemical
[2] = tested on: H3K9me2 levels in breast, prostate, colon carcinomas and normal fibroblast cells; assay: H3K9me2 in-cell western, tumor and normal cell lines; type: cell-based, human
[3] = molecular target: M2 (Homo sapiens, UniProt P08172); assay: M2 functional assay; type: cell-based
M2, sequence (P08172 whole entry): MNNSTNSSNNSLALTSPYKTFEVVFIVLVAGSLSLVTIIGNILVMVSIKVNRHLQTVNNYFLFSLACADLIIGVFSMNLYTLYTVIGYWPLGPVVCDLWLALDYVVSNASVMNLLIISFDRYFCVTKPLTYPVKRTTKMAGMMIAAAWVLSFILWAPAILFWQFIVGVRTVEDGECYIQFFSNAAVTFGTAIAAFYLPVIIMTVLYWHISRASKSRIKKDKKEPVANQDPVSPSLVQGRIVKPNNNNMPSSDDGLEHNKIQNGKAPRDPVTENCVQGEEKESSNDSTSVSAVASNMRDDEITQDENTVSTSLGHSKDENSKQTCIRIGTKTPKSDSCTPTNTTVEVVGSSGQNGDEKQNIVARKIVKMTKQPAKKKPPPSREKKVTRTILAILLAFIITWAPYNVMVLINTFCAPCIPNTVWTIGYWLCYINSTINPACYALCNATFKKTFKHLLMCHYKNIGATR

[4] = tested on: MAGEA2 and DUB1 genes in J1 mES cells; assay: mRNA levels of G9a-regulated endogenous genes; type: cell-based, mouse; details: day 10; versus untreated or UNC0737-treated cells
[5] = Stability in cell media with or without cells; type: in vitro ADME; details: with or without MCF7, U2OS or H1299 cells, two types of cell media, 65 h
[6] = tested on: J1 mES cells; assay: SSEA1 pluripotency marker immunostaining, flow cytometry; type: cell-based, mouse; details: 100 nM
[7] = tested on: H3K9me2 at EGFP provirus and MAGEA2 promoter in mES cells; assay: ChIP of H3K9me2 in mES cells; type: cell-based, mouse; details: 500 nM for 3 or 7 d
[8] = tested on: MCF7 cells; assay: Clonogenicity assay, MCF7; type: cell-based, human
[9] = molecular target: JMJD2E (Homo sapiens, UniProt B2RXH2); assay: Alphascreen assay, JMJD2E; type: biochemical
JMJD2E, sequence (B2RXH2 whole entry): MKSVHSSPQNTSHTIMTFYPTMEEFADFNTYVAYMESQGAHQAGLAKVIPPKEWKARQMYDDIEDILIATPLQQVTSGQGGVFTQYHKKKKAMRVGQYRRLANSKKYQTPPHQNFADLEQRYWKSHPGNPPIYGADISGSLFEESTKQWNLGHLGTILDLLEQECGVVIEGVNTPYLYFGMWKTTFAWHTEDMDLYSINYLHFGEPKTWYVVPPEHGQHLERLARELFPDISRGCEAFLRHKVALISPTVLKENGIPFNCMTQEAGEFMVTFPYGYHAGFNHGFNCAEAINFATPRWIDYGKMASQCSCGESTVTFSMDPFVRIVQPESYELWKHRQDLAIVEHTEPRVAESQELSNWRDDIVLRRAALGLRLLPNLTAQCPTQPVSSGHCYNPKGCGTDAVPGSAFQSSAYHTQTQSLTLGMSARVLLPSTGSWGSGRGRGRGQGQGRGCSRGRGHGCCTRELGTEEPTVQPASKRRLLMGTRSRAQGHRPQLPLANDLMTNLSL

[10] = tested on: panel of 24 kinases; assay: Kinase selectivity panel; type: biochemical; details: at 1 μM; 24 kinases
[11] = molecular target: SUV39H2 (Homo sapiens, UniProt Q9H5I1); assay: SAHH-coupled assay, SUV39H2; type: biochemical
SUV39H2, sequence (Q9H5I1 whole entry, species assumed): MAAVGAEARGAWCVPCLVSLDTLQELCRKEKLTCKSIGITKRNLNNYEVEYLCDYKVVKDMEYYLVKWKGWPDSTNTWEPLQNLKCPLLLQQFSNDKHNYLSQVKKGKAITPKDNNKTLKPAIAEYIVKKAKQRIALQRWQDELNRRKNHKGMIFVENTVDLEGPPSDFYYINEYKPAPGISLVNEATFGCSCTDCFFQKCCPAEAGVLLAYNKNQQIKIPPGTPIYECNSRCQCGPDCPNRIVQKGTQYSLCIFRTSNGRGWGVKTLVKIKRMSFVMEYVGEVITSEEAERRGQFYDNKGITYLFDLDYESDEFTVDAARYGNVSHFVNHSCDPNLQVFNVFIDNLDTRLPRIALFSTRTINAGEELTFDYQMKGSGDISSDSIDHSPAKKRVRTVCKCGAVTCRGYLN
In short: (§1)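 A fluorescence-based coupled assay used S-adenosyl-L-homocysteine hydrolase to follow conversion of cofactor SAM to SAH by the methyltransferase. IC50 values are the average of at least two separate experiments.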

[12] = molecular target: T1, SETD8 (Homo sapiens, UniProt Q9NQR1); assay: SAHH-coupled assay, SETD8; type: biochemical
T1 sequence (Q9NQR1 1-393): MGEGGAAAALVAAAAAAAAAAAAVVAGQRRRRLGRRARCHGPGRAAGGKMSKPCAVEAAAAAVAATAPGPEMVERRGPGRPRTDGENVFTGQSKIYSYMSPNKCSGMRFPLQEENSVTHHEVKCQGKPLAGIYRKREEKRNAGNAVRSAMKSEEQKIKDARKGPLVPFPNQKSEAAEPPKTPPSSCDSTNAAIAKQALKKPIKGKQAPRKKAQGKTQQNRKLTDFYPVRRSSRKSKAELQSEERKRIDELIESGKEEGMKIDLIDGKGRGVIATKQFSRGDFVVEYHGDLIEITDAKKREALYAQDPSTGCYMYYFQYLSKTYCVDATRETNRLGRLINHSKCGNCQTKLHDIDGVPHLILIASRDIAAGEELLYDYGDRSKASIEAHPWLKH
In short: as §1

[13] = tested on: H3K9me2 levels in MDA-MB-231 cells; assay: H3K9me2 in-cell western, MDA-MB-231; type: cell-based, human
[14] = Mouse drug metabolism and pharmacokinetic studies; type: in vivo; details: intravenous, oral or intraperitoneal administration
[15] = molecular target: adrenergic α1B receptor (Rattus norvegicus, UniProt P15823); assay: Ricerca Selectivity Panel, adrenergic α1B; type: binding
adrenergic α1B receptor, sequence (P15823 whole entry): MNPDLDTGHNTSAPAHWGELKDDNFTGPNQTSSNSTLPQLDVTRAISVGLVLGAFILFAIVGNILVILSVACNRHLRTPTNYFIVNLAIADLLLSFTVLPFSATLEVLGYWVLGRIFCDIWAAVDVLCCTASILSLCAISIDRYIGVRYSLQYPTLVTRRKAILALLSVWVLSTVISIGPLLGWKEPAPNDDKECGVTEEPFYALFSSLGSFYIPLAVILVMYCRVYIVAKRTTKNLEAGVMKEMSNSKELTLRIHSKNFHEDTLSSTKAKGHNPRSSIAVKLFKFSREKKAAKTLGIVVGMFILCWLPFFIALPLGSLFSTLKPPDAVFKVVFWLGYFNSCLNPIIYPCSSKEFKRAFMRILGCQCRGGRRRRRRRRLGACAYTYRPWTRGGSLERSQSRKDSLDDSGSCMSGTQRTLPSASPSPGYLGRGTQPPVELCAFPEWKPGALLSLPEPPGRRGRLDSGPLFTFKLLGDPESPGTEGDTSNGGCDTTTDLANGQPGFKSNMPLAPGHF

[16] = tested on: H3K9me2 levels in MCF7 cells; assay: H3K9me2 inhibition, MCF7; type: cell-based; details: Homo sapiens, MCF7, read-out: IC90 for H3K9me2 inhibition
[17] = molecular target: M4 (Homo sapiens, UniProt P08173); assay: M4 functional assay; type: cell-based
M4, sequence (P08173 whole entry): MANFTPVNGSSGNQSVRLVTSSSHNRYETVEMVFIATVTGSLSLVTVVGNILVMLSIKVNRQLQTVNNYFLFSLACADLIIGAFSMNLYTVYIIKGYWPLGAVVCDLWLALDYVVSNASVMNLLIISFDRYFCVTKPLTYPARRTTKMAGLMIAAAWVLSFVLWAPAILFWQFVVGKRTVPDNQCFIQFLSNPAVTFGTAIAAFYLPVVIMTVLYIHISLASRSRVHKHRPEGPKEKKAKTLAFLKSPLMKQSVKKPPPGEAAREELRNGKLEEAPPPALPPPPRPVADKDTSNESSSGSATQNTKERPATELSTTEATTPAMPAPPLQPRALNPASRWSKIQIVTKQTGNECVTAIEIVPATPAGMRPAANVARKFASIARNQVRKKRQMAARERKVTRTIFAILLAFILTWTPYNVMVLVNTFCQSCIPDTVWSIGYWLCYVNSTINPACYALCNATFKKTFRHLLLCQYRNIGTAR

[18] = tested on: MDA-MB-231 cells; assay: Clonogenicity assay, MDA-MB-231; type: cell-based, human
[19] = tested on: H3K9me2 levels in PC3 cells; assay: H3K9me2 in-cell western, PC3; type: cell-based; details: Homo sapiens, PC-3, read-out: IC50 for reduction of H3K9me2 levels
[20] = molecular target: MLL (Homo sapiens, UniProt Q03164); assay: BPS Bioscience assay, MLL; type: biochemical
[21] = tested on: H3K9me2 at genomic loci on chr3 and chrX in MCF7 cells; assay: ChIP-chip with H3K9me2 antibody; type: cell-based, human; details: 320 nM for 14 d
[22] = tested on: 45 targets, including 36 GPCRs; assay: NIMH Psychoactive Drug Screen Program Selectivity Panel; type: binding; details: at 1 μM
[23] = tested on: HSC1-EF1α-EGFP-Puromycin retrovirus in J1 mES cells; assay: Reactivation of silent EGFP retrovirus vector, flow cytometry; type: cell-based, mouse
[24] = molecular target: T2, SETD7 (Homo sapiens, UniProt Q8WTS6); assay: SAHH-coupled assay, SETD7; type: biochemical
T2 sequence (Q8WTS6 1-366): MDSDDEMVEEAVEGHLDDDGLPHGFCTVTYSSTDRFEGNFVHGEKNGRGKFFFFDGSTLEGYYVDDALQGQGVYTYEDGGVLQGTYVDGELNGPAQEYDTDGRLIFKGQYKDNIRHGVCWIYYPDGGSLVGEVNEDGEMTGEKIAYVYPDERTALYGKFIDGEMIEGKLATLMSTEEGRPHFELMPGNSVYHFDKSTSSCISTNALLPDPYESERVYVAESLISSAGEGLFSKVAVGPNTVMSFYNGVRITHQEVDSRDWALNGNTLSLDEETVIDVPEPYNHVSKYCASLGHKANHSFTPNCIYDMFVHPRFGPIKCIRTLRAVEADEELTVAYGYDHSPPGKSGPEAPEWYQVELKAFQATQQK
In short: as §1

[25] = assay results from BPS Bioscience

SUV39H1, sequence (O43463 whole entry, species assumed): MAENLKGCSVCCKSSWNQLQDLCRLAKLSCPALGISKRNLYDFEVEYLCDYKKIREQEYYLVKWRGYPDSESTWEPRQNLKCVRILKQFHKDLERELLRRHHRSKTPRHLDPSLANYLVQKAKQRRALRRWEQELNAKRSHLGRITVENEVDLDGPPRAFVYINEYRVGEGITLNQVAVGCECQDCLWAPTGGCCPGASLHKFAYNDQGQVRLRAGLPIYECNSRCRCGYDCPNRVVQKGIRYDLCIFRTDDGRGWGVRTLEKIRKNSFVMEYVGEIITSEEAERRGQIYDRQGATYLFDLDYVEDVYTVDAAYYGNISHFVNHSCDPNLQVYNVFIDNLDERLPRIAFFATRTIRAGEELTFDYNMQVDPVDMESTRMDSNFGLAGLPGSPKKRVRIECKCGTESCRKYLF

Question: Which IC50 [1] does the source give for `COc1cc2c(NC3CCN(C(C)C)CC3)nc(C3CCCCC3)nc2cc1OCCCN1CCCC1` [UNC0638] here?
Answer: > 10000 nM

Question: What about the IC50 [1, 25] of the same compound?
Answer: inactive

Question: And the IC50 ([2]; Homo sapiens, Fibroblast, read-out: potency in reducing H3K9me2 levels)?
Answer: 48 to 238 nM

Question: What about the “reduction of H3K9me2 levels” value ([2]; at 250 nM, variety of cell lines) of the same compound?
Answer: 60–80%

Question: What about the IC50 [3] of the same compound?
Answer: 480 ± 10 nM

Question: And the “expression of DUB1 and MAGEA2 genes” value [4]?
Answer: more highly expressed

Question: And the “stability in cell media” value [5]?
Answer: did not produce degradation products

Question: What about the “SSEA1+ cells” value [6] of the same compound?
Answer: 97%

Question: What about the “H3K9me2 at EGFP provirus and MAGEA2 promoter (ChIP)” value [7] of the same compound?
Answer: decreased H3K9me2 at both targets by day 3

Question: And the clonogenicity [8]?
Answer: marked concentration-dependent reduction of clonogenicity

Question: And the IC50 [9]?
Answer: 4500 nM

Question: What about the inhibition [10] of the same compound?
Answer: < 10%

Question: And the IC50 [11]?
Answer: > 10000 nM

Question: And the IC50 ([11]; SAHH-coupled assay)?
Answer: inactive

Question: What about the IC50 [12] of the same compound?
Answer: > 10000 nM

Question: What about the IC50 ([12]; SAHH-coupled assay) of the same compound?
Answer: inactive

Question: And the IC90 ([13]; Homo sapiens, MDA-MB-231, read-out: IC90 for reduction of H3K9me2 levels)?
Answer: 250 nM

Question: And the “cellular H3K9me2 levels after 4 d” value ([13]; MDA-MB-231 cells, 250 or 500 nM)?
Answer: equal or very close to those of G9a and GLP knockdown cells

Question: What about the IC50 ([13]; read-out: IC50 for reduction of H3K9me2 levels, MDA-MB-231 cells, 48 h exposure, in-cell western) of the same compound?
Answer: 80 nM

Question: What about the clearance [14] of the same compound?
Answer: high

Question: And the half-life [14]?
Answer: short

Question: And the volume distribution [14]?
Answer: high

Question: What about the inhibition at 1 µM [15] of the same compound?
Answer: 69%

Question: And the IC90 [16]?
Answer: 320 nM

Question: And the IC50 [17]?
Answer: > 10000 nM

Question: And the clonogenicity [18]?
Answer: much less effect

Question: And the IC50 [19]?
Answer: 59 nM

Question: What about the IC50 [20] of the same compound?
Answer: > 10000 nM

Question: And the IC50 [20, 25]?
Answer: inactive

Question: What about the “genomic regions containing H3K9me2 on chr3 and chrX” value [21] of the same compound?
Answer: significantly fewer genomic regions containing H3K9me2

Question: What about the inhibition ([22]; against 6 targets in the panel) of the same compound?
Answer: > 50%

Question: What about the inhibition ([22]; against 39 targets in the panel) of the same compound?
Answer: < 50%

Question: What about the “EGFP+ cells, maximal level” value ([23]; day 10, UNC0638 100, 250 or 500 nM, untreated 36%) of the same compound?
Answer: 63%

Question: And the “EGFP+ cells” value ([23]; day 12)?
Answer: 75%

Question: What about the IC50 [24] of the same compound?
Answer: > 10000 nM

Question: What about the IC50 ([24]; SAHH-coupled assay) of the same compound?
Answer: inactive
